We go through ten compounds from paper PMC5074845 (ACS chemical biology, 2016).

Assay [1] concerns the target T1, NAPE-PLD (Homo sapiens, UniProt Q6IQ20).
T1 sequence (Q6IQ20 48-393 limits assumed): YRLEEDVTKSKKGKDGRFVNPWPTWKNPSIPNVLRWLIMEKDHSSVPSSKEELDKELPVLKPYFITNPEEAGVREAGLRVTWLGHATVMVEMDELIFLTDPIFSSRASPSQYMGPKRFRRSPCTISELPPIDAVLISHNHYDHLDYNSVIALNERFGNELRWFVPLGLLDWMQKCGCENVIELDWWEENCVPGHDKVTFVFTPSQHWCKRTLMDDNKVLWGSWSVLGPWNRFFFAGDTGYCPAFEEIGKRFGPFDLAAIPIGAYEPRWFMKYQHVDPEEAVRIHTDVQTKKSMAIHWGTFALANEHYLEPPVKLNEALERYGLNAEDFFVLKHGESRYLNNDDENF
Put plainly: Enzyme kinetics by UPLC-MS/MS in the presence of DCA. Format: biochemical. The settings on record: for Km / maximum velocity (Vmax): DCA 0.2% w/v, 37 °C, 15 min, UPLC-MS/MS. The method, boiled down:
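Recombinant enzyme was incubated with varying N-arachidonoyl-PE or N-palmitoyl-PE in 0.05 M Tris-HCl pH 7.4 with 0.2% w/v DCA, 15 min, 37 °C. Reactions were stopped with cold acetonitrile containing AEA-d4 or PEA-d4 internal standard, centrifuged, and the organic layer taken. Products (AEA, PEA) were quantified by UPLC-MS/MS MRM in positive ESI against weighted (1/x) calibration curves. Runs were in triplicate. Km and Vmax came from Michaelis–Menten fits.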

Assay [2] relates to NAPE-PLD. The settings on record: without bile acid; cited from earlier work.
The target in assay [3] is T1, NAPE-PLD. Put plainly: Binding kinetics by surface plasmon resonance. The settings on record: for binding affinity compared with another bile acid: SPR, 25 °C, comparison in words. On the technique in general: Surface plasmon resonance follows binding to a sensor surface in real time, without labels.
Assay [4] concerns the target T1, NAPE-PLD. Put plainly: Fluorescence-based NAPE-PLD activity assay with substrate PED6. The format is biochemical. The method, boiled down: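 Recombinant human enzyme, purified by amylose then Ni-affinity and size exclusion. Enzyme at 25 nM in 50 mM Tris-HCl pH 8 was pre-incubated 1 h at room temperature with test bile acids (0–5 mM). PED6 was added to 10 μM final (1% DMSO/ethyl acetate). Fluorescence was read after 30 min at 25 °C in the dark ([…] filters). Monohydroxy bile acid was run with 0.2% w/v DCA.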

Assay [5] concerns the target T1, NAPE-PLD. Put plainly: Elastic incoherent neutron scattering. Conditions: DCA ~10 times the concentration of the enzyme, 280-307 K, D2O buffer. The procedure, abridged: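 Purified enzyme in D2O (five exchanges against 100× volume) at 100 mg/mL, with DCA at 0.00, 0.05, 0.15, 0.50 or 1.00% w/v (DCA:enzyme ratios 0–10). Elastic spectra were collected at […], ~3 h per point, on IN13 (up to 100 ps). <u2> came from the slope of ln elastic intensity versus Q2. Force constant came from the <u2>-versus-T slope under a quasi-harmonic approximation.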

pEC50, pKd: −log10 of the molar value. Values joined by “and” are separate entries in the source; they are usually repeats but may differ in a detail not shown here. Identical values can stand only once. Like-named read-outs stand apart in the source and are kept apart here.

As a reminder, the Km is the substrate concentration at which the rate is half of its maximum. As to “N-palmitoyl-phosphatidylethanolamine [N-palmitoyl-PE]”, in assay [1], the Km was ~9 µM and 9.2 µM; the “maximum velocity (Vmax)” value was 155.8 (± 38.36) nmol/min/mg protein and ~ 156 nmol/min/mg protein. Besides, in assay [2], the Vmax is ~ 98 nmol/min/mg.
Turning to `C[C@H](CCC(=O)NCCS(=O)(=O)O)[C@H]1CC[C@H]2[C@@H]3[C@H](O)C[C@@H]4C[C@H](O)CC[C@]4(C)[C@H]3C[C@H](O)[C@]12C` [TCA, taurocholic acid], the “binding affinity compared with another bile acid” value in assay [3] is reported as “~tenfold lower”.
As a reminder, the pEC50 is the EC50 on a negative log10 scale, so that one unit is a factor of ten. As a reminder, the pKd is the Kd on a negative log10 scale, so that one unit is a factor of ten. High values mean a low Kd, low ones a high Kd. On to `C[C@H](CCC(=O)O)[C@H]1CC[C@H]2[C@@H]3[C@H](O)C[C@@H]4C[C@H](O)CC[C@]4(C)[C@H]3CC[C@]12C` [CDCA, chenodeoxycholic acid], for which the pEC50 in assay [4] was about 2.37. The compound further showed a pKd in assay [3] of about 4.60.
With “N-arachidonyl-phosphatidylethanolamine [N-arachidonoyl-PE]”, in assay [1], the Michaelis constant (Km) was ~9 µM and 9.6 µM; the “maximum velocity (Vmax)” value was 1131 (± 124.4) nmol/min/mg protein and ~ 1131 nmol/min/mg protein. Further, the “rate of hydrolysis compared with N-palmitoyl-phosphatidylethanolamine” value in assay [1] (in the presence of deoxycholic acid) is reported as ~ 7 times. Further, in assay [2], the Vmax was ~ 73 nmol/min/mg.
Turning to `CC(=O)O[C@H]1C[C@@]2(C)[C@@H](C[C@@H](O)[C@H]3[C@@]4(C)CC[C@@H](O)[C@@H](C)[C@@H]4CC[C@@]32C)/C1=C(\CCC=C(C)C)C(=O)O` [FA, fusidic acid], the negative-log Kd (pKd) in assay [3] was about 4.15.
With `C[C@H](CCC(=O)NCC(=O)O)[C@H]1CC[C@H]2[C@@H]3[C@H](O)C[C@@H]4C[C@H](O)CC[C@]4(C)[C@H]3CC[C@]12C` [GCDG], the negative logarithm of the EC50 (pEC50) in assay [4] (read-out: EC50 of enzyme activation, enzyme 25 nM, PED6 substrate, 25 °C, 30 min) was about 2.44.
With `C[C@H](CCC(=O)O)[C@H]1CC[C@H]2[C@@H]3[C@H](O)C[C@@H]4C[C@H](O)CC[C@]4(C)[C@H]3C[C@H](O)[C@]12C` [CA, cholic acid], in assay [3], the negative-log Kd (pKd) is about 3.39 and the “binding affinity compared with another bile acid” value is “~tenfold lower binding affinity”.
For the compound `C[C@H](CCC(=O)O)[C@H]1CC[C@H]2[C@@H]3CC[C@@H]4C[C@H](O)CC[C@]4(C)[C@H]3CC[C@]12C` [LCA, lithocholic acid], the “effect on NAPE-PLD enzyme activity” value in assay [4] (bile acid alone, PED6 substrate) was “not able alone to solubilize the substrate and activate the membrane enzyme”. The negative-log Kd (pKd) in assay [3] is about 4.70.
In assay [3], `C[C@H](CCC(=O)O)[C@H]1CC[C@H]2[C@@H]3CC[C@@H]4C[C@H](O)CC[C@]4(C)[C@H]3C[C@H](O)[C@]12C` [DCA, deoxycholic acid] had a negative logarithm of the Kd (pKd) of about 4.37. In addition, the “effect on protein flexibility (force constant k, mean square displacement)” value in assay [5] is “the system lost flexibility”.
As for `C[C@H](CCC(=O)NCCC[N+](C)(C)CCCS(=O)(=O)[O-])[C@H]1CC[C@H]2[C@@H]3[C@H](O)C[C@@H]4C[C@H](O)CC[C@]4(C)[C@H]3C[C@H](O)[C@]12C` [CHAPS], the “binding affinity compared with another bile acid” value in assay [3] was “~tenfold lower”.
